Laboratory results as given in article PMC4832308 (Cancer, 2015).

System: patients with advanced solid tumors or multiple myeloma
Experiment: phase 1 dose escalation: safety, tolerability, DLT, MTD
Type: in vivo, human
Summary of the method: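 Modified accelerated titration from 7.5 mg, oral daily in 28-day cycles. Single-patient cohorts used 100% increments until the first drug-related grade ≥2 toxicity, then 6-patient cohorts used ~50% steps. A dose with ≥2 DLTs was nontolerated. MTD was the last lower dose with 0–1 of 6 DLTs in cycle 1. Adverse events were graded by NCI CTCAE version 4.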

CO[C@H]1CC[C@H](N2C(=O)CNc3ncc(-c4ccc(C(C)(C)O)nc4)nc32)CC1 [CC‐223]
Dyspnea (treatment‐related AE) (45 mg, Any Grade): 1 (11) n (%) | Fatigue (treatment‐related AE) (45 mg, Any Grade): 5 (56) n (%) | Hyperglycemia (treatment‐related AE) (45 mg, Any Grade): 4 (44) n (%) | Increased glycosylated hemoglobin (treatment‐related AE) (45 mg, Any Grade): 2 (22) n (%) | Mucositis (treatment‐related AE) (45 mg, Any Grade): 3 (33) n (%) | Nausea (treatment‐related AE) (45 mg, Any Grade): 6 (67) n (%) | Pruritus (treatment‐related AE) (45 mg, Any Grade): 2 (22) n (%) | Rash (treatment‐related AE) (45 mg, Any Grade): 2 (22) n (%) | Rash pruritic (treatment‐related AE) (45 mg, Any Grade): 0 n (%) | Thrombocytopenia (treatment‐related AE) (45 mg, Any Grade): 2 (22) n (%) | Vomiting (treatment‐related AE) (45 mg, Any Grade): 2 (22) n (%) | Arthralgia (treatment‐related AE) (45 mg, Grade ≥3): 0 n (%) | Asthenia (treatment‐related AE) (45 mg, Grade ≥3): 0 n (%) | Decreased appetite (treatment‐related AE) (45 mg, Grade ≥3): 0 n (%) | Diarrhea (treatment‐related AE) (45 mg, Grade ≥3): 0 n (%) | Dry mouth (treatment‐related AE) (45 mg, Grade ≥3): 0 n (%) | Dysgeusia (treatment‐related AE) (45 mg, Grade ≥3): 0 n (%) | Dyspnea (treatment‐related AE) (45 mg, Grade ≥3): 0 n (%) | Fatigue (treatment‐related AE) (45 mg, Grade ≥3): 1 (11) n (%) | Hyperglycemia (treatment‐related AE) (45 mg, Grade ≥3): 1 (11) n (%) | Increased glycosylated hemoglobin (treatment‐related AE) (45 mg, Grade ≥3): 0 n (%) | Mucositis (treatment‐related AE) (45 mg, Grade ≥3): 0 n (%) | Nausea (treatment‐related AE) (45 mg, Grade ≥3): 0 n (%) | Pruritus (treatment‐related AE) (45 mg, Grade ≥3): 0 n (%) | Rash (treatment‐related AE) (45 mg, Grade ≥3): 1 (11) n (%) | Rash pruritic (treatment‐related AE) (45 mg, Grade ≥3): 0 n (%) | Thrombocytopenia (treatment‐related AE) (45 mg, Grade ≥3): 0 n (%) | Vomiting (treatment‐related AE) (45 mg, Grade ≥3): 0 n (%) | Dose interruptions (60 mg): 7 | Dose reductions (60 mg): 5 | Arthralgia (treatment‐related AE) (60 mg, Any Grade): 2 (29) n (%) | Asthenia (treatment‐related AE) (60 mg, Any Grade): 3 (43) n (%) | Decreased appetite (treatment‐related AE) (60 mg, Any Grade): 2 (29) n (%) | Diarrhea (treatment‐related AE) (60 mg, Any Grade): 5 (71) n (%) | Dry mouth (treatment‐related AE) (60 mg, Any Grade): 0 n (%) | Dysgeusia (treatment‐related AE) (60 mg, Any Grade): 1 (14) n (%) | Dyspnea (treatment‐related AE) (60 mg, Any Grade): 1 (14) n (%) | Fatigue (treatment‐related AE) (60 mg, Any Grade): 7 (100) n (%) | Hyperglycemia (treatment‐related AE) (60 mg, Any Grade): 4 (57) n (%) | Increased glycosylated hemoglobin (treatment‐related AE) (60 mg, Any Grade): 2 (29) n (%) | Mucositis (treatment‐related AE) (60 mg, Any Grade): 5 (71) n (%) | Nausea (treatment‐related AE) (60 mg, Any Grade): 3 (43) n (%) | Pruritus (treatment‐related AE) (60 mg, Any Grade): 0 n (%) | Rash (treatment‐related AE) (60 mg, Any Grade): 3 (43) n (%) | Rash pruritic (treatment‐related AE) (60 mg, Any Grade): 2 (29) n (%) | Thrombocytopenia (treatment‐related AE) (60 mg, Any Grade): 0 n (%) | Vomiting (treatment‐related AE) (60 mg, Any Grade): 5 (71) n (%) | Arthralgia (treatment‐related AE) (60 mg, Grade ≥3): 1 (14) n (%) | Asthenia (treatment‐related AE) (60 mg, Grade ≥3): 0 n (%) | Decreased appetite (treatment‐related AE) (60 mg, Grade ≥3): 0 n (%) | Diarrhea (treatment‐related AE) (60 mg, Grade ≥3): 1 (14) n (%) | Dry mouth (treatment‐related AE) (60 mg, Grade ≥3): 0 n (%) | Dysgeusia (treatment‐related AE) (60 mg, Grade ≥3): 0 n (%) | Dyspnea (treatment‐related AE) (60 mg, Grade ≥3): 0 n (%) | Fatigue (treatment‐related AE) (60 mg, Grade ≥3): 1 (14) n (%) | Hyperglycemia (treatment‐related AE) (60 mg, Grade ≥3): 2 (29) n (%) | Increased glycosylated hemoglobin (treatment‐related AE) (60 mg, Grade ≥3): 0 n (%) | Mucositis (treatment‐related AE) (60 mg, Grade ≥3): 2 (29) n (%) | Nausea (treatment‐related AE) (60 mg, Grade ≥3): 0 n (%) | Pruritus (treatment‐related AE) (60 mg, Grade ≥3): 0 n (%) | Rash (treatment‐related AE) (60 mg, Grade ≥3): 1 (14) n (%) | Rash pruritic (treatment‐related AE) (60 mg, Grade ≥3): 2 (29) n (%) | Thrombocytopenia (treatment‐related AE) (60 mg, Grade ≥3): 0 n (%) | Vomiting (treatment‐related AE) (60 mg, Grade ≥3): 0 n (%) | Arthralgia (treatment‐related AE) (Overall (N = 28), Any Grade): 4 (14) n (%) | Asthenia (treatment‐related AE) (Overall (N = 28), Any Grade): 7 (25) n (%) | Decreased appetite (treatment‐related AE) (Overall (N = 28), Any Grade): 9 (32) n (%) | Diarrhea (treatment‐related AE) (Overall (N = 28), Any Grade): 13 (46) n (%) | Dry mouth (treatment‐related AE) (Overall (N = 28), Any Grade): 3 (11) n (%) | Dysgeusia (treatment‐related AE) (Overall (N = 28), Any Grade): 5 (18) n (%) | Dyspnea (treatment‐related AE) (Overall (N = 28), Any Grade): 3 (11) n (%) | Fatigue (treatment‐related AE) (Overall (N = 28), Any Grade): 18 (64) n (%) | Hyperglycemia (treatment‐related AE) (Overall (N = 28), Any Grade): 12 (43) n (%) | Increased glycosylated hemoglobin (treatment‐related AE) (Overall (N = 28), Any Grade): 4 (14) n (%) | Mucositis (treatment‐related AE) (Overall (N = 28), Any Grade): 11 (39) n (%) | Nausea (treatment‐related AE) (Overall (N = 28), Any Grade): 14 (50) n (%) | Pruritus (treatment‐related AE) (Overall (N = 28), Any Grade): 4 (14) n (%) | Rash (treatment‐related AE) (Overall (N = 28), Any Grade): 7 (25) n (%) | Rash pruritic (treatment‐related AE) (Overall (N = 28), Any Grade): 3 (11) n (%) | Thrombocytopenia (treatment‐related AE) (Overall (N = 28), Any Grade): 3 (11) n (%) | Vomiting (treatment‐related AE) (Overall (N = 28), Any Grade): 9 (32) n (%) | Arthralgia (treatment‐related AE) (Overall (N = 28), Grade ≥3): 1 (4) n (%) | Asthenia (treatment‐related AE) (Overall (N = 28), Grade ≥3): 0 n (%) | Decreased appetite (treatment‐related AE) (Overall (N = 28), Grade ≥3): 0 n (%) | Diarrhea (treatment‐related AE) (Overall (N = 28), Grade ≥3): 1 (4) n (%) | Dry mouth (treatment‐related AE) (Overall (N = 28), Grade ≥3): 0 n (%) | Dysgeusia (treatment‐related AE) (Overall (N = 28), Grade ≥3): 0 n (%) | Dyspnea (treatment‐related AE) (Overall (N = 28), Grade ≥3): 0 n (%) | Fatigue (treatment‐related AE) (Overall (N = 28), Grade ≥3): 2 (7) n (%) | Hyperglycemia (treatment‐related AE) (Overall (N = 28), Grade ≥3): 5 (18) n (%) | Increased glycosylated hemoglobin (treatment‐related AE) (Overall (N = 28), Grade ≥3): 0 n (%) | Mucositis (treatment‐related AE) (Overall (N = 28), Grade ≥3): 2 (7) n (%) | Nausea (treatment‐related AE) (Overall (N = 28), Grade ≥3): 0 n (%) | Pruritus (treatment‐related AE) (Overall (N = 28), Grade ≥3): 0 n (%) | Rash (treatment‐related AE) (Overall (N = 28), Grade ≥3): 2 (7) n (%) | Rash pruritic (treatment‐related AE) (Overall (N = 28), Grade ≥3): 2 (7) n (%) | Thrombocytopenia (treatment‐related AE) (Overall (N = 28), Grade ≥3): 0 n (%) | Vomiting (treatment‐related AE) (Overall (N = 28), Grade ≥3): 0 n (%) | Dose interruptions (Total): 22 | treatment‐related AE: asthenia (all patients, any grade): 25% | treatment‐related AE: decreased appetite (all patients, any grade): 32% | treatment‐related AE: fatigue (all patients, any grade): 64% | treatment‐related AE: nausea (all patients, any grade): 50% | treatment‐related AE: rash (all patients, any grade): 25% | treatment‐related AE: vomiting (all patients, any grade): 32% | treatment‐related AE: hyperglycemia (all patients, grade ≥3): 18% | patients requiring dose interruptions (at the MTD (45 mg/d)): 55.6% | patients requiring dose reductions (at the MTD (45 mg/d)): 11.1% | treatment‐related hyperglycemia, number of patients (grade ≥3, 30‐mg/d cohort): 2 n | treatment‐related hyperglycemia, number of patients (grade ≥3, 45‐mg/d cohort): 1 n | treatment‐related hyperglycemia, number of patients (grade ≥3, 60‐mg/d cohort): 2 n | maximum tolerated dosage (MTD) (oral daily dosing, 28‐day cycles): 45 mg/day | median time to dose reduction (overall): 25 days | increases in glucose, insulin, and C‐peptide levels (patients receiving doses ≥30 mg/d): dose‐dependent | patients with dose‐limiting toxicities (treatment cycle 1, all cohorts): Four
